Test results taken from paper PMC10975593 (ACS Omega, 2024).
Read-outs that look alike come from different tables or passages of the source.

Assays:
PI3Kγ enzyme = PI3Kγ enzyme (Homo sapiens, UniProt P48736); experiment: Adapta universal kinase assay, anti-PI3Kγ activity; format: biochemical
Method in brief: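 Adapta ADP-detection TR-FRET immunoassay with test compound at 100 μM. The kinase reaction runs 60 min. It is then stopped by a detection solution of EDTA, europium-labelled anti-ADP antibody and Alexa Fluor 647-labelled ADP tracer. ADP formed displaces the tracer and lowers the TR-FRET signal. ADP formation is calculated from the emission ratio.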

A549 cancer cell line = experiment: MTT assay; format: cell-based; conditions: Homo sapiens, A549, 72 h
Method in brief: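 A549 in DMEM and MCF-7 in RPMI, each with 10% heat-inactivated FBS, 1% penicillin/streptomycin and 2 mmol/L glutamine at 37 °C, 5% CO2. Seeded at 2000 (A549) or 10,000 (MCF-7) cells/well and attached 24 h. Then 72 h with test compound at varying concentrations. MTT (5 mg/mL stock) added for 4 h at 37 °C, formazan dissolved in DMSO, absorbance read at 450/540 nm. Triplicates in three separate experiments.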

Escherichia coli = experiment: Disc diffusion antimicrobial test; format: cell-based; conditions: Escherichia coli, 24 h, read-out: zone of inhibition (diameter of inhibition)
Method in brief: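 Disc diffusion on nutrient agar, test compound at 100 μg/mL with DMSO as solvent. Plates incubated at 37 °C for 24 h after inoculation, then zone of inhibition measured and compared with standards. Controls were DMSO, amoxicillin, ciprofloxacin and tetracycline.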

MDA-MB-468 = experiment: NCI 60-cell line screen; format: cell-based, human
SF-268 = experiment: NCI 60-cell line screen; format: cell-based, human
Method in brief: (§1)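 Test compounds were submitted to the National Cancer Institute and run under NCI's standard 60-cell-line protocols. Read-outs were taken from percent-growth versus log-concentration curves.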

SNB-19 = experiment: NCI 60-cell line screen; format: cell-based, human
Method in brief: as §1

SNB-75 = experiment: NCI 60-cell line screen; format: cell-based, human
Method in brief: as §1

HCT-15 = experiment: NCI 60-cell line screen; format: cell-based, human
KM12 = experiment: NCI 60-cell line screen; format: cell-based, human
K-562 = experiment: NCI 60-cell line screen; format: cell-based, human
MALME-3M = experiment: NCI 60-cell line screen; format: cell-based, human
SK-MEL-2 = experiment: NCI 60-cell line screen; format: cell-based, human
Method in brief: as §1

HOP-62 = experiment: NCI 60-cell line screen; format: cell-based, human
HOP-92 = experiment: NCI 60-cell line screen; format: cell-based, human
NCI-H23 = experiment: NCI 60-cell line screen; format: cell-based, human
NCI-H322M = experiment: NCI 60-cell line screen; format: cell-based, human
OVCAR-3 = experiment: NCI 60-cell line screen; format: cell-based, human
OVCAR-4 = experiment: NCI 60-cell line screen; format: cell-based, human
DU-145 = experiment: NCI 60-cell line screen; format: cell-based, human
A498 = experiment: NCI 60-cell line screen; format: cell-based, human
SN12C = experiment: NCI 60-cell line screen; format: cell-based, human
Method in brief: as §1

TK-10 = experiment: NCI 60-cell line screen; format: cell-based, human
Method in brief: as §1

HL-60(TB) = experiment: cells; conditions: Homo sapiens

Chain of PI3Kγ enzyme (P48736 whole entry): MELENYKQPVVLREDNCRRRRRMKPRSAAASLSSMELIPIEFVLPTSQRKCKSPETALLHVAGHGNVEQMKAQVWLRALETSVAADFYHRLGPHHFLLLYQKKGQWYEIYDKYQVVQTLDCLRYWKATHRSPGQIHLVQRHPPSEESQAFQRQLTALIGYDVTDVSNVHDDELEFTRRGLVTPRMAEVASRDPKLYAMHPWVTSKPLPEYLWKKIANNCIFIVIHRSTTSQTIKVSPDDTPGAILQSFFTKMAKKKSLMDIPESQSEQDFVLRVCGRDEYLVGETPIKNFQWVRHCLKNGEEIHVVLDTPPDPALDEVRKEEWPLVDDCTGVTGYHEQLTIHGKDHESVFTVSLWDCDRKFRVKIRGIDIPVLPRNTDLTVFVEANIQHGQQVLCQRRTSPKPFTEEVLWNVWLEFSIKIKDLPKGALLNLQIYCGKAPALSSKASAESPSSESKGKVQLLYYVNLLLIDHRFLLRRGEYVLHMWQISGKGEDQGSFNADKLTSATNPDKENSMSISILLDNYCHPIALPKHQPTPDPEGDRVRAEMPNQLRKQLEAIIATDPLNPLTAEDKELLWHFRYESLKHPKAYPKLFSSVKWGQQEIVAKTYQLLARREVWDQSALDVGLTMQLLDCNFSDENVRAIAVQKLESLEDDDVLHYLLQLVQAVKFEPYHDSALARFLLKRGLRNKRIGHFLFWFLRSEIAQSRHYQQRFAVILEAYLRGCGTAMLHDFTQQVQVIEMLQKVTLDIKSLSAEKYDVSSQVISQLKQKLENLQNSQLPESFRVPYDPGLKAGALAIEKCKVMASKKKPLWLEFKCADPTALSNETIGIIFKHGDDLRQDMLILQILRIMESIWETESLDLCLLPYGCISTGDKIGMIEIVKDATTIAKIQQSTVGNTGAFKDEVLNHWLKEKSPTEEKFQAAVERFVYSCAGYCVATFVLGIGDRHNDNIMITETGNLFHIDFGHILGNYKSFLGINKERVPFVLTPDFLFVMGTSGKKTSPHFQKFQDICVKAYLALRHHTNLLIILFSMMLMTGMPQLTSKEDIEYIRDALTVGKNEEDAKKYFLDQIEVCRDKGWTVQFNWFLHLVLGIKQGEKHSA

Question: For `O=C(CN1CCN(CC(=O)Nc2nc3ccccc3s2)CC1)Nc1ccc([N+](=O)[O-])cc1` [OMS14, N-(benzo[d]thiazol-2-yl)-2-(4-(2-((4-nitrophenyl)amino)-2-oxoethyl)piperazin-1-yl)acetamide], which inhibition at 100 µM (PI3Kγ enzyme; read-out: % of inhibition (mean) against PI3Kγ enzyme) is on record?
Answer: 19%

Question: And the inhibition at 100 µM (PI3Kγ enzyme; read-out: % of inhibition against PI3Kγ enzyme, point 1)?
Answer: 15%

Question: What about the inhibition at 100 µM (PI3Kγ enzyme; read-out: % of inhibition against PI3Kγ enzyme, point 2) of the same compound?
Answer: 24%

Question: What about the IC50 (A549 cancer cell line) of the same compound?
Answer: 26.1 µM

Question: And the inhibition at 100 µM (A549 cancer cell line; read-out: experimental % of inhibition on A549 cancer cell line)?
Answer: 90.6%

Question: And the zone of inhibition at 100 µg/mL (Escherichia coli)?
Answer: 0 mm

Question: What about the GI50 (MDA-MB-468; Homo sapiens, MDA-MB-468) of the same compound?
Answer: 1500 nM

Question: What about the IC50 (MDA-MB-468; Homo sapiens, MDA-MB-468) of the same compound?
Answer: 3.2 µM

Question: And the CC50 (MDA-MB-468; Homo sapiens, MDA-MB-468, read-out: LC50)?
Answer: 7.1 µM

Question: What about the TGI (MDA-MB-468; MDA-MB-468, breast cancer) of the same compound?
Answer: 3.2 µM

Question: What about the GI50 (SF-268; Homo sapiens, SF-268) of the same compound?
Answer: 2200 nM

Question: What about the IC50 (SF-268; Homo sapiens, SF-268) of the same compound?
Answer: 4.6 µM

Question: And the CC50 (SF-268; Homo sapiens, SF-268, read-out: LC50)?
Answer: 43.7 µM

Question: And the TGI (SF-268; SF-268, CNS cancer)?
Answer: 7.1 µM

Question: And the GI50 (SNB-19; Homo sapiens, SNB-19)?
Answer: 2800 nM

Question: And the IC50 (SNB-19; Homo sapiens, SNB-19)?
Answer: 4.9 µM

Question: What about the CC50 (SNB-19; Homo sapiens, SNB-19, read-out: LC50) of the same compound?
Answer: > 100 µM

Question: What about the TGI (SNB-19; SNB-19, CNS cancer) of the same compound?
Answer: 12.3 µM

Question: What about the GI50 (SNB-75; Homo sapiens, SNB-75) of the same compound?
Answer: 2000 nM

Question: And the IC50 (SNB-75; Homo sapiens, SNB-75)?
Answer: 6.6 µM

Question: And the CC50 (SNB-75; Homo sapiens, SNB-75, read-out: LC50)?
Answer: 24 µM

Question: And the TGI (SNB-75; SNB-75, CNS cancer)?
Answer: 6.0 µM

Question: What about the TGI (HCT-15; HCT-15, colon cancer) of the same compound?
Answer: 3.7 µM

Question: And the GI50 (HCT-15; Homo sapiens, HCT-15)?
Answer: 1700 nM

Question: What about the IC50 (HCT-15; Homo sapiens, HCT-15) of the same compound?
Answer: 2800 nM

Question: What about the CC50 (HCT-15; Homo sapiens, HCT-15, read-out: LC50) of the same compound?
Answer: 7.9 µM

Question: What about the GI50 (KM12; Homo sapiens, KM12) of the same compound?
Answer: 2900 nM

Question: What about the IC50 (KM12; Homo sapiens, KM12) of the same compound?
Answer: 4.5 µM

Question: What about the CC50 (KM12; Homo sapiens, KM12, read-out: LC50) of the same compound?
Answer: 74.1 µM

Question: And the TGI (KM12; KM12, colon cancer)?
Answer: 13.5 µM

Question: What about the GI50 (K-562; Homo sapiens, K562) of the same compound?
Answer: 2600 nM

Question: And the IC50 (K-562; Homo sapiens, K562)?
Answer: 3000 nM

Question: What about the CC50 (K-562; Homo sapiens, K562, read-out: LC50) of the same compound?
Answer: > 100 µM

Question: And the TGI (K-562; K-562, leukemia)?
Answer: 100 µM

Question: What about the GI50 (MALME-3M; Homo sapiens, Malme-3M) of the same compound?
Answer: 3000 nM

Question: And the IC50 (MALME-3M; Homo sapiens, Malme-3M)?
Answer: 6.6 µM

Question: What about the CC50 (MALME-3M; Homo sapiens, Malme-3M, read-out: LC50) of the same compound?
Answer: 35.5 µM

Question: What about the TGI (MALME-3M; MALME-3M, melanoma) of the same compound?
Answer: 9.3 µM

Question: What about the GI50 (SK-MEL-2; Homo sapiens, SK-MEL-2) of the same compound?
Answer: 1800 nM

Question: What about the IC50 (SK-MEL-2; Homo sapiens, SK-MEL-2) of the same compound?
Answer: 3.5 µM

Question: And the CC50 (SK-MEL-2; Homo sapiens, SK-MEL-2, read-out: LC50)?
Answer: 6.9 µM

Question: What about the TGI (SK-MEL-2; SK-MEL-2, melanoma) of the same compound?
Answer: 3.5 µM

Question: And the TGI (HOP-62; HOP-62, non-small cell lung cancer)?
Answer: 3.7 µM

Question: What about the GI50 (HOP-62; Homo sapiens, HOP-62) of the same compound?
Answer: 1700 nM

Question: And the IC50 (HOP-62; Homo sapiens, HOP-62)?
Answer: 3.2 µM

Question: What about the CC50 (HOP-62; Homo sapiens, HOP-62, read-out: LC50) of the same compound?
Answer: 8.3 µM

Question: What about the TGI (HOP-92; HOP-92, non-small cell lung cancer) of the same compound?
Answer: 8.3 µM

Question: And the GI50 (HOP-92; Homo sapiens, HOP-92)?
Answer: 2300 nM

Question: What about the IC50 (HOP-92; Homo sapiens, HOP-92) of the same compound?
Answer: 9.1 µM

Question: What about the CC50 (HOP-92; Homo sapiens, HOP-92, read-out: LC50) of the same compound?
Answer: 89.1 µM

Question: What about the GI50 (NCI-H23; Homo sapiens, NCI-H23) of the same compound?
Answer: 1600 nM

Question: What about the IC50 (NCI-H23; Homo sapiens, NCI-H23) of the same compound?
Answer: 3.2 µM

Question: And the CC50 (NCI-H23; Homo sapiens, NCI-H23, read-out: LC50)?
Answer: 8.9 µM

Question: And the TGI (NCI-H23; NCI-H23, non-small cell lung cancer)?
Answer: 3.8 µM

Question: What about the GI50 (NCI-H322M; Homo sapiens) of the same compound?
Answer: 1900 nM

Question: What about the IC50 (NCI-H322M; Homo sapiens) of the same compound?
Answer: 3.7 µM

Question: What about the CC50 (NCI-H322M; Homo sapiens, read-out: LC50) of the same compound?
Answer: 40.7 µM

Question: And the TGI (NCI-H322M; non-small cell lung cancer)?
Answer: 5.5 µM

Question: And the GI50 (OVCAR-3; Homo sapiens, OVCAR-3)?
Answer: 2300 nM

Question: And the IC50 (OVCAR-3; Homo sapiens, OVCAR-3)?
Answer: 4.3 µM

Question: And the CC50 (OVCAR-3; Homo sapiens, OVCAR-3, read-out: LC50)?
Answer: > 100 µM

Question: What about the TGI (OVCAR-3; OVCAR-3, ovarian cancer) of the same compound?
Answer: 6.6 µM

Question: And the GI50 (OVCAR-4; Homo sapiens, OVCAR-4)?
Answer: 2400 nM

Question: And the IC50 (OVCAR-4; Homo sapiens, OVCAR-4)?
Answer: 5.2 µM

Question: What about the CC50 (OVCAR-4; Homo sapiens, OVCAR-4, read-out: LC50) of the same compound?
Answer: 75.9 µM

Question: And the TGI (OVCAR-4; OVCAR-4, ovarian cancer)?
Answer: 8.3 µM

Question: What about the TGI (DU-145; DU-145, prostate cancer) of the same compound?
Answer: 7.9 µM

Question: What about the GI50 (DU-145; Homo sapiens, DU-145) of the same compound?
Answer: 2200 nM

Question: What about the IC50 (DU-145; Homo sapiens, DU-145) of the same compound?
Answer: 3.5 µM

Question: What about the CC50 (DU-145; Homo sapiens, DU-145, read-out: LC50) of the same compound?
Answer: 38.9 µM

Question: And the TGI (A498; A498, renal cancer)?
Answer: 3.7 µM

Question: What about the GI50 (A498; Homo sapiens, A498) of the same compound?
Answer: 1700 nM

Question: And the IC50 (A498; Homo sapiens, A498)?
Answer: 3.8 µM

Question: What about the CC50 (A498; Homo sapiens, A498, read-out: LC50) of the same compound?
Answer: 7.9 µM

Question: What about the GI50 (SN12C; Homo sapiens) of the same compound?
Answer: 1900 nM

Question: What about the IC50 (SN12C; Homo sapiens) of the same compound?
Answer: 3.5 µM

Question: What about the CC50 (SN12C; Homo sapiens, read-out: LC50) of the same compound?
Answer: > 100 µM

Question: What about the TGI (SN12C; renal cancer) of the same compound?
Answer: 5.4 µM

Question: And the GI50 (TK-10; Homo sapiens, TK-10)?
Answer: 2200 nM

Question: What about the IC50 (TK-10; Homo sapiens, TK-10) of the same compound?
Answer: 6.2 µM

Question: And the CC50 (TK-10; Homo sapiens, TK-10, read-out: LC50)?
Answer: > 100 µM

Question: What about the TGI (TK-10; TK-10, renal cancer) of the same compound?
Answer: 7.1 µM

Question: What about the GI50 (HL-60(TB); HL-60) of the same compound?
Answer: 2500 nM

Question: And the IC50 (HL-60(TB); HL-60)?
Answer: 4.4 µM

Question: And the CC50 (HL-60(TB); HL-60, read-out: LC50)?
Answer: 81.3 µM
